Test results: ChEMBL document CHEMBL4422663, “Suppression of Tumor Growth and Metastases by Targeted Intervention in Urokinase Activity with Cyclic Peptides” (J Med Chem, 2019)
pKd, pKi: −log10 of the molar value. Calls of active or inactive are those of the source. The rule behind the calls is not given here. Positions of bridges follow the written chain, without caps; N, C: chain ends. Residues, ends and D or L forms follow the SMILES beside them.

Key:
CT26 [1] = experiment: Antimetastatic activity against GFP-fused mouse CT26 cells allografted in Balb/c mouse assessed as reduction in hyperplastic weights at 1.13 mg/kg, ip administered daily for 15 days by fluorescence-based assay; format: functional, organism-based
How it was run: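 GFP-CT-26 cells (10^6) iv into male Balb/c, daily ip treatment Days 1–15, lungs resected and weighed at sacrifice on Day 16. Hyperplastic weight is lung weight minus the mean weight of lungs from non-implanted normal mice.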

CT26 [2] = experiment: Antimetastatic activity against GFP-fused mouse CT26 cells allografted in Balb/c mouse assessed as reduction in relative fluorescence at 1.13 mg/kg, ip administered daily for 15 days by fluorescence-based assay; format: functional, organism-based
How it was run: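 After iv GFP-CT-26 implantation (10^6 cells) in male Balb/c and daily ip dosing Days 1–15, lungs were removed on Day 16. Whole-lung GFP was imaged with 488 nm excitation (em 520) and quantified over a 20×20 mm2 area per lung. Non-implanted lungs served as background.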

Coagulation factor XI = Coagulation factor XI (Homo sapiens, UniProt P03951); experiment: Inhibition of human factor 11a preincubated for 15 mins followed by chromogenic substrate addition
Sequence of Coagulation factor XI (P03951 19-387 limits assumed): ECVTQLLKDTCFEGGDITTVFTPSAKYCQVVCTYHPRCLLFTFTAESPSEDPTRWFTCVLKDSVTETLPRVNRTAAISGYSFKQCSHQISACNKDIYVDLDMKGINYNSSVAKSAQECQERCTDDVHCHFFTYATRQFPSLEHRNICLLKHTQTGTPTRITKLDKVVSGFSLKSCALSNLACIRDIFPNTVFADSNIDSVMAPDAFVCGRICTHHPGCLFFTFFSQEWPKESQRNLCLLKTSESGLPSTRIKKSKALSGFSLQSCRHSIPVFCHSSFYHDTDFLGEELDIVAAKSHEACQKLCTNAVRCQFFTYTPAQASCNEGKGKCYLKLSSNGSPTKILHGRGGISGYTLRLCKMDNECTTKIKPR
Sequence of Coagulation factor XI (P03951 388-625 limits assumed): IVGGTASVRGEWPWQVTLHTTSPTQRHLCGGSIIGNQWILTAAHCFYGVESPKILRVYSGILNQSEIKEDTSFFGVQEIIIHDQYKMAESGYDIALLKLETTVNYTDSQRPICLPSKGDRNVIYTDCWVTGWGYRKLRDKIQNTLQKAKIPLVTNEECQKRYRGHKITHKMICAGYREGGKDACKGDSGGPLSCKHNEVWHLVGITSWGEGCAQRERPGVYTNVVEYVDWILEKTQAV

[3] = Stability in 75% mouse plasma assessed as protease-mediated compound degradation measured within 8 hrs; format: ADME, cell-free
How it was run: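 Peptide was preincubated in 75% murine plasma for 0–24 h (sampled at 0, 2, 8 and 24 h). Residual uPA-inhibitory activity was then measured and expressed as IC50.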

[4] = target: Urokinase-type plasminogen activator (Mus musculus) (UniProt P06869); experiment: Inhibition of the intrinsic peri-cellular uPA in mouse CT26 cells assessed as reduction in cell migration at 30 to 100 uM measured every hour by wound healing assay relative to control; format: cell-based
Sequence of Urokinase-type plasminogen activator (Mus musculus) (P06869 21-178 limits assumed): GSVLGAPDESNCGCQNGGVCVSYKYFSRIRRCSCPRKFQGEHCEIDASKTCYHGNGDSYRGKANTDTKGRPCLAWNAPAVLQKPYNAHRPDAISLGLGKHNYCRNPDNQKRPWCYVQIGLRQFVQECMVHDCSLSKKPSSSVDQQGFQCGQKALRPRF
Sequence of Urokinase-type plasminogen activator (Mus musculus) (P06869 180-433 limits assumed): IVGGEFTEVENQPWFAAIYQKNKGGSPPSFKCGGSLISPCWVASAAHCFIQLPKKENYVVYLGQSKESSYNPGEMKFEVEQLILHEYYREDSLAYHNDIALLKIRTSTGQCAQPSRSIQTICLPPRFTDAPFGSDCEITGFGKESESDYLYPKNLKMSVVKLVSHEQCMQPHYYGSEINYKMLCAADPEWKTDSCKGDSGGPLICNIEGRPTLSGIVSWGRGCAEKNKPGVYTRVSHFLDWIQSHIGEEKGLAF

[5] = target: Tissue-type plasminogen activator (Homo sapiens, UniProt P00750); experiment: Inhibition of human tissue-type plasminogen activator preincubated for 15 mins followed by chromogenic substrate addition
Sequence of Tissue-type plasminogen activator (P00750 whole entry): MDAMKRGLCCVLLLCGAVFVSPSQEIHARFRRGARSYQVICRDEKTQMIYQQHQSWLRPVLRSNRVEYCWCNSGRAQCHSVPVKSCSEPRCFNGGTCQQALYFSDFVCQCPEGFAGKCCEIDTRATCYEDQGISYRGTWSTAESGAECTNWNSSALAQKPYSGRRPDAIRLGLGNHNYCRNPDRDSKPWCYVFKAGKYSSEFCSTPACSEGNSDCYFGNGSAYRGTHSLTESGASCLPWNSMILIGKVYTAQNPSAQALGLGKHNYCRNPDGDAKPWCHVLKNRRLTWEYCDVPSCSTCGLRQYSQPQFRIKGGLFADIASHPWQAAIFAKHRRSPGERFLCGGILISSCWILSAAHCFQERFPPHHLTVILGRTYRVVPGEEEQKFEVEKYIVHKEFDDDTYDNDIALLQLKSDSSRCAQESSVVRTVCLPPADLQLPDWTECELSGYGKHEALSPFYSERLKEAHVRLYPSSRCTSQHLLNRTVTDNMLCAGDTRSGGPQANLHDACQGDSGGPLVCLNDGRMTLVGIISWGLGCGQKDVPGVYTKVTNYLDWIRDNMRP

[6] = Toxicity in Balb/c mouse allografted with mouse CT26 cells assessed as effect on body weight at 1.13 to 11.3 mg/kg, ip administered daily for 15 days; format: organism-based; details: in vivo, 360 h
CT26 [7] = experiment: Antimetastatic activity against GFP-fused mouse CT26 cells allografted in Balb/c mouse assessed as reduction genomic DNA of metastatic cells at 11.3 mg/kg, ip administered daily for 15 days by qPCR analysis; format: functional; details: 360 h
How it was run: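 Male Balb/c mice (~20 g, 6/group) given 10^6 GFP-CT-26 cells i.v. in 200 µl mixed with peptide or saline, then daily i.p. peptide Day 1–15; sacrificed Day 16. Lung total DNA isolated after homogenization; 200 ng per SYBR Green qPCR, quantified against standard curve of CT-26 DNA spiked into normal lung DNA (0.135%-100%).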

[8] = target: Urokinase-type plasminogen activator (Mus musculus) (UniProt P06869); experiment: Binding affinity to mouse uPA assessed as dissociation rate constant after 600 secs by SPR assay
[9] = Drug level in blood of GFP-fused mouse CT26 cells allografted in Balb/c mouse at 11.3 mg/kg, ip administered daily for 15 days; format: ADME, organism-based; details: read-out: Drug uptake
[10] = Inhibition of mouse trypsin preincubated for 15 mins followed by chromogenic substrate addition
[11] = target: Urokinase-type plasminogen activator (Mus musculus, UniProt P06869); experiment: Binding affinity to mouse uPA expressed in HEK2936E cells by ITC assay
Sequence of Urokinase-type plasminogen activator (P06869 21-178 limits assumed): as the sequence (P06869 21-178 limits assumed) above
Sequence of Urokinase-type plasminogen activator (P06869 180-433 limits assumed): as the sequence (P06869 180-433 limits assumed) above

[12] = target: T1, Suppressor of tumorigenicity 14 protein (Homo sapiens, UniProt Q9Y5Y6); experiment: Inhibition of human matriptase preincubated for 15 mins followed by chromogenic substrate addition
T1 sequence (Q9Y5Y6 whole entry): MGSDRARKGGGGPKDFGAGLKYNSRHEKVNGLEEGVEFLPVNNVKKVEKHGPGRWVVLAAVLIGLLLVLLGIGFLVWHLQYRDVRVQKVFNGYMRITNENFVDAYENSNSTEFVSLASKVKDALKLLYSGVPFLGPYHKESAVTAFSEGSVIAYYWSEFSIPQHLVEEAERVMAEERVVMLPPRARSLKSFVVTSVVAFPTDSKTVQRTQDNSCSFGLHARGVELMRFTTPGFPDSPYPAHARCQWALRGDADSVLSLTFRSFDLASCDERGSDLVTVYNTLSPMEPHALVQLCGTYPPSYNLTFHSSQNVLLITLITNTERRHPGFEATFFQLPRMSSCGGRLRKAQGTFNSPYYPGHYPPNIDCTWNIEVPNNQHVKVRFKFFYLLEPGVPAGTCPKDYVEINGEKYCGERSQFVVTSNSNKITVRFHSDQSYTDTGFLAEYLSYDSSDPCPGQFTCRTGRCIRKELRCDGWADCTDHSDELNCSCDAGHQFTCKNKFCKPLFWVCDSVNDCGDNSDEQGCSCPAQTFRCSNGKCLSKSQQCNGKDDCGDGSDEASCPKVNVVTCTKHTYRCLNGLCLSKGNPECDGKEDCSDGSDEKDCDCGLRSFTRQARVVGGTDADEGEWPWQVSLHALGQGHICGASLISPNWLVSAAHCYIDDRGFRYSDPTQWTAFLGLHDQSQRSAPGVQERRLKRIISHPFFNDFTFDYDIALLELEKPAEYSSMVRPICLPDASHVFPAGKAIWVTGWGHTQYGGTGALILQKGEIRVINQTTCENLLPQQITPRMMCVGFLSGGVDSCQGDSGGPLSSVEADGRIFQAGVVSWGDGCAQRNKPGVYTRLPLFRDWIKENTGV

CC[C@H](C)[C@@H]1NC(=O)[C@H](Cc2ccc(O)cc2)NC(=O)[C@H](CCCNC(=N)N)NC(=O)[C@H](CO)NC(=O)[C@H](Cc2ccc(O)cc2)NC(=O)[C@H](C)NC(=O)[C@@H]2CCCN2C(=O)[C@@H](N)CSSC[C@@H](C(=O)O)NC(=O)CNC1=O (H-CPAYSRYIGC-OH; disulfide 1-10)
Activity (CT26 [1]): inactive | Activity (CT26 [2]): inactive | pKi (Coagulation factor XI): < 4.60 | Stability [3]: Stable | inhibition [4]: 30% | pKi [5]: < 4.60 | Activity [6]: Non-Toxic | inhibition in vivo at 11.3 mg/kg (CT26 [7]): 49.8% | K [8]: 0.00066 s⁻¹ | concentration at 360 h [9]: 100 µM | pKi [10]: 5.68 | pKd [11]: 7.97 | pKi [12]: < 4.60
